Measurements from ChEMBL document CHEMBL1124821, “Design of an antithrombotic-antihypertensive agent (Wy 27569). Synthesis and evaluation of a series of 2-heteroaryl-substituted dihydropyridines” (J Med Chem, 1990).
Values joined by “and” are separate entries in the source; they are usually repeats but may differ in a detail not shown here. Equal entries are not always repeated. Blank lines part the entries; values can stand above or below the molecule they belong to.

Key:
[1] = test system: Rattus norvegicus; experiment: Reduction in blood pressure of rats, 2 hr after 0.03 mmol/kg p.o. administration; format: functional
How it was run: (§1)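 Female SHR (250–300 g) kept in 37 °C constant-temperature housing; systolic pressure measured by tail-cuff with a pneumatic pulse transducer. Rats below 155 mmHg discarded. Groups of four given a single oral dose in 0.5% (hydroxypropyl)methylcellulose–0.9% saline (10 mL/kg) or vehicle alone; pressure recorded before dosing and at 2, 6 and 24 h. Analysed by analysis of variance.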

[2] = test system: Rattus norvegicus; experiment: The compound was tested for reducing blood pressure in rats after 6 hours of 0.003 mmol/kg oral administration.; format: functional; how it was run: as §1
[3] = test system: Rattus norvegicus; experiment: The compound was tested for reducing blood pressure in rats after 6 hours of 0.03 mmol/kg oral administration.; format: functional; how it was run: as §1
[4] = test system: Rattus norvegicus; experiment: The compound was tested for reducing blood pressure in rats after 2 hours of 0.003 mmol/kg oral administration.; format: functional; how it was run: as §1
[5] = biological target: Thromboxane-A synthase (Oryctolagus cuniculus); experiment: Inhibition of Thromboxane A2 synthase in rabbit platelets in vitro
[6] = organism: Homo sapiens; experiment: The compound was tested for effects of compound on 6-KPGF1alpha production at molar concentration of 10e-3 in human platelet rich plasma; format: functional
[7] = organism: Homo sapiens; experiment: The compound was tested for effects of compound on 6-KPGF1alpha production at molar concentration of 10e-4 in human platelet rich plasma; format: functional
[8] = organism: Homo sapiens; experiment: The compound was tested for effects of compound on 6-KPGF1alpha production at molar concentration of 10e-5 in human platelet rich plasma; format: functional
[9] = organism: Homo sapiens; experiment: The compound was tested for effects of compound on 6-KPGF1alpha production at molar concentration of 10e-6 in human platelet rich plasma; format: functional
[10] = organism: Homo sapiens; experiment: The compound was tested for effects of compound on 6-KPGF1alpha production at molar concentration of 10e-7 in human platelet rich plasma; format: functional
[11] = organism: Homo sapiens; experiment: The compound was tested for effects of compound on TXB2 production at molar concentration of 10e-3 in human platelet rich plasma; format: functional
[12] = organism: Homo sapiens; experiment: The compound was tested for effects of compound on TXB2 production at molar concentration of 10e-4 in human platelet rich plasma; format: functional
[13] = organism: Homo sapiens; experiment: The compound was tested for effects of compound on TXB2 production at molar concentration of 10e-5 in human platelet rich plasma; format: functional
[14] = organism: Homo sapiens; experiment: The compound was tested for effects of compound on TXB2 production at molar concentration of 10e-6 in human platelet rich plasma; format: functional
[15] = organism: Homo sapiens; experiment: The compound was tested for effects of compound on TXB2 production at molar concentration of 10e-7 in human platelet rich plasma; format: functional
[16] = test system: Rattus norvegicus; experiment: The compound was tested for plasma levels of TXB2 in rats after 2 hr following dose 10(mg/kg) in oral administration.; format: functional, organism-based
How it was run: (§2)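 Female normotensive rats killed by CO₂ asphyxiation 2 h after oral dosing with compound or vehicle (n = 10–13 per group). Blood taken from the posterior vena cava with 1% EDTA, centrifuged at once (10000g, 10 min), and plasma stored at –30 °C. TXB₂ and 6-KPGF1α measured by radioimmunoassay, in pg/mL, mean ± SEM. p < 0.05 versus controls taken as significant.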

[17] = test system: Rattus norvegicus; experiment: The compound was tested for plasma levels of TXB2 in rats after 2 hr following dose 3(mg/kg) in oral administration.; format: functional, organism-based; how it was run: as §2
[18] = test system: Rattus norvegicus; experiment: The compound was tested for plasma levels of TXB2 in rats after 2 hr following dose 3(mg/kg) in oral administration. (p<0.05); format: functional, organism-based; how it was run: as §2
[19] = test system: Rattus norvegicus; experiment: The compound was tested for reducing blood pressure in rats after 6 hours of 0.03 mmol/kg oral administration; format: functional; how it was run: as §1
[20] = organism: Homo sapiens; experiment: The compound was tested for effects of compound on TXB2 production at different molar concentration of 10e-3 in human platelet rich plasma; format: functional
[21] = organism: Homo sapiens; experiment: The compound was tested for effects of compound on TXB2 production at different molar concentration of 10e-4 in human platelet rich plasma; format: functional
[22] = test system: Rattus norvegicus; experiment: The compound was tested for reducing blood pressure in rats after 2 hours of 0.03 mmol/kg oral administration; format: functional; how it was run: as §1
[23] = test system: Rattus norvegicus; experiment: The compound was tested for reducing blood pressure in rats after 2 hours of 0.003 mmol/kg oral administration; format: functional; how it was run: as §1
[24] = test system: Rattus norvegicus; experiment: The compound was tested for plasma levels of 6-KPGF1alpha in rats after 2 hr following dose 0.3(mg/kg) in oral administration; format: functional, organism-based; how it was run: as §2
[25] = test system: Rattus norvegicus; experiment: The compound was tested for plasma levels of 6-KPGF1alpha in rats after 2 hr following dose 10(mg/kg) in oral administration.; format: functional, organism-based; how it was run: as §2
[26] = test system: Rattus norvegicus; experiment: The compound was tested for plasma levels of TXB2 in rats after 2 hr following dose 0.3(mg/kg) in oral administration; format: functional, organism-based; how it was run: as §2
[27] = test system: Rattus norvegicus; experiment: The compound was tested for plasma levels of TXB2 in rats after 2 hr following dose 1(mg/kg) in oral administration; format: functional, organism-based; how it was run: as §2
[28] = test system: Rattus norvegicus; experiment: The compound was tested for plasma levels of TXB2 in rats after 2 hr following dose 10(mg/kg) in oral administration; format: functional, organism-based; how it was run: as §2
[29] = test system: Rattus norvegicus; experiment: The compound was tested for plasma levels of TXB2 in rats after 2 hr following dose 3(mg/kg) in oral administration (P<0.05); format: functional, organism-based; how it was run: as §2
[30] = test system: Rattus norvegicus; experiment: The compound was tested for plasma levels of 6-KPGF1alpha in rats after 2 hr following dose 3(mg/kg) in oral administration; format: functional, organism-based; how it was run: as §2
[31] = organism: Homo sapiens; experiment: The compound was tested for effects of compound on TXB2 production at different molar concentration of 10e-5 in human platelet rich plasma; format: functional
[32] = organism: Homo sapiens; experiment: The compound was tested for effects of compound on TXB2 production at different molar concentration of 10e-6 in human platelet rich plasma; format: functional
[33] = organism: Homo sapiens; experiment: The compound was tested for effects of compound on TXB2 production at different molar concentration of 10e-7 in human platelet rich plasma; format: functional
[34] = test system: Rattus norvegicus; experiment: The compound was tested for plasma levels of 6-KPGF1alpha in rats after 2 hr following dose 3(mg/kg) in oral administration. (p<0.05); format: functional, organism-based; how it was run: as §2

Structure (SMILES): CCO/C(O)=C1\C(COCc2cccnc2)=NC(C)=C(C(=O)OC)C1c1cccc([N+](=O)[O-])c1.Cl (stereo unspecified)
Decrease in blood pressure [1]: 18%

Structure (SMILES): CCO/C(O)=C1\C(Cn2ccnc2)=NC(C)=C(C(=O)OC)C1c1ccccc1[N+](=O)[O-] (stereo unspecified)
Decrease in blood pressure [1]: 59%
Decrease in blood pressure [2]: 14%
Decrease in blood pressure [3]: 56%
Decrease in blood pressure [4]: 44%

Structure (SMILES): CCO/C(O)=C1\C(Cn2ccnc2)=NC(C)=C(C(=O)OC)C1c1cccc(Cl)c1Cl (stereo unspecified)
Decrease in blood pressure [1]: 54%
Decrease in blood pressure [2]: 20%
Decrease in blood pressure [3]: 49%
Decrease in blood pressure [4]: 40%

Structure (SMILES): CCO/C(O)=C1\C(Cn2ccnc2)=NC(C)=C(C(=O)OC)C1c1ccccc1OC(F)F (stereo unspecified)
Decrease in blood pressure [1]: 55% and 48%

Structure (SMILES): CCO/C(O)=C1\C(COCCc2cccnc2)=NC(C)=C(C(=O)OC)C1c1cccc([N+](=O)[O-])c1.Cl (stereo unspecified)
Decrease in blood pressure [1]: 40%

IC50 [5]: 2.3 µM
Structure (SMILES): CCOC(=O)C1=C(C)N=C(CCn2ccnc2)/C(=C(/O)OCC)C1c1ccccc1[N+](=O)[O-].O=C(O)/C=C\C(=O)O (stereo unspecified)
Decrease in blood pressure [1]: 44%

Structure (SMILES): CCO/C(O)=C1\C(Cn2ccnc2)=NC(C)=C(C(=O)OC)C1c1cccc(C(F)(F)F)c1Cl (stereo unspecified)
Decrease in blood pressure [1]: 60%
Decrease in blood pressure [3]: 52%
Decrease in blood pressure [4]: 16%

Structure (SMILES): O=C(O)c1ccc(OCCn2ccnc2)cc1 [DAZOXIBEN]
Production [6]: 345%
Production [7]: 460%
Production [8]: 603%
Production [9]: 463%
Production [10]: 115%
Production [11]: 2%
Production [12]: 5%
Production [13]: 21%
Production [14]: 69%
Production [15]: 97.5%
Plasma level [16]: 270 pg/mL and 202 pg/mL
Plasma level [17]: 384 pg/mL
Plasma level [18]: 384 pg/mL

IC50 [5]: 5.3 µM
Structure (SMILES): CCOC(=O)C1=C(CCn2ccnc2)N=C(CCn2ccnc2)/C(=C(/O)OCC)C1c1cccc([N+](=O)[O-])c1 (stereo unspecified)

IC50 [5]: 125 µM
Structure (SMILES): CCO/C(O)=C1\C(C)=NC(Cn2ccnc2)=C(C(=O)OC)C1c1cccc(C(F)(F)F)c1Cl (stereo unspecified)
Decrease in blood pressure [1]: 16%

IC50 [5]: 19.5 µM
Structure (SMILES): Br.CCO/C(O)=C1\C(Cn2ccnc2)=NC(C)=C(C(=O)OC)C1c1c(F)cccc1Cl (stereo unspecified)
Decrease in blood pressure [1]: 48% and 35%

IC50 [5]: 0.6 µM
Structure (SMILES): CCO/C(O)=C1\C(Cn2ccnc2)=NC(Cn2ccnc2)=C(C(=O)OC)C1c1cccc([N+](=O)[O-])c1 (stereo unspecified)

IC50 [5]: 2.2 µM
Structure (SMILES): CCO/C(O)=C1\C(C)=NC(Cn2ccnc2)=C(C(=O)OC)C1c1cccc([N+](=O)[O-])c1 (stereo unspecified)

Structure (SMILES): CCO/C(O)=C1\C(COCCn2ccnc2)=NC(C)=C(C(=O)OC)C1c1cccc([N+](=O)[O-])c1.Cl (stereo unspecified)
Decrease in blood pressure [1]: 56%
Decrease in blood pressure [19]: 42%

Structure (SMILES): CCOC(=O)C1=C(C)N=C(Cn2ccnc2)/C(=C(/O)OCC)C1c1cccc([N+](=O)[O-])c1.Cl (stereo unspecified)
Decrease in blood pressure [1]: 47%
Decrease in blood pressure [3]: 13%

IC50 [5]: 25 µM
Structure (SMILES): CCO/C(O)=C1\C(C)=NC(Cn2ccnc2)=C(C(=O)OC)C1c1ccccc1OC(F)F (stereo unspecified)
Decrease in blood pressure [1]: 48%
Decrease in blood pressure [3]: 31%

Structure (SMILES): COC(=O)C1=C(C)N=C(Cn2ccnc2)/C(=C(/O)OC)C1c1cccc([N+](=O)[O-])c1.Cl (stereo unspecified)
Decrease in blood pressure [1]: 42%
Decrease in blood pressure [3]: 27%

Structure (SMILES): CCOC(=O)C1=C(COc2cccnc2)NC(C)=C(C(=O)OC)C1c1cccc([N+](=O)[O-])c1.Cl (stereo unspecified)
Decrease in blood pressure [1]: 40%

Structure (SMILES): CCO/C(O)=C1\C(Cn2ccnc2)=NC(C)=C(C(=O)OC)C1c1cccc([N+](=O)[O-])c1.Cl (stereo unspecified)
Production [6]: 460%
Production [7]: 431%
Production [8]: 119%
Production [9]: 112%
Production [10]: 100%
Production [20]: 0%
Production [21]: 10%
Production [13]: 43%
Production [14]: 67%
Production [15]: 92%
Decrease in blood pressure [22]: 51%
Decrease in blood pressure [19]: 38% and 28%
Decrease in blood pressure [23]: 34%
Plasma level [24]: 22 pg/mL
Plasma level [25]: 94 pg/mL
Plasma level [26]: 484 pg/mL
Plasma level [27]: 402 pg/mL
Plasma level [28]: 280 pg/mL
Plasma level [29]: 330 pg/mL
Plasma level [30]: 68 pg/mL

Structure (SMILES): CCOC(=O)C1=C(C)NC(C)=C(C(=O)OC)C1c1cccc([N+](=O)[O-])c1 (stereo unspecified) [NITRENDIPINE]
Production [6]: 96%
Production [7]: 121%
Production [8]: 136%
Production [9]: 113%
Production [10]: 112%
Production [20]: 35%
Production [21]: 40%
Production [31]: 81%
Production [32]: 84%
Production [33]: 87%
Decrease in blood pressure [1]: 33%
Plasma concentration [34]: 62 pg/mL
Plasma concentration [25]: 60 pg/mL
Plasma concentration [16]: 562 pg/mL
Plasma concentration [17]: 564 pg/mL

Structure (SMILES): CCO/C(O)=C1\C(Cn2ccnc2)=NC(C)=C(C(=O)OC(C)C)C1c1cccc([N+](=O)[O-])c1.Cl (stereo unspecified)
Decrease in blood pressure [1]: 21%
Decrease in blood pressure [3]: 19%

IC50 [5]: 0.5 µM
Structure (SMILES): CCO/C(O)=C1\C(Cn2ccnc2)=NC(C)=C(C(=O)OC)C1c1ccccc1Cl (stereo unspecified)
Decrease in blood pressure [1]: 31%
Decrease in blood pressure [3]: 15%
